# Data published in ChEMBL document CHEMBL2203173 (J Med Chem, 2012).
# Assays:
# Mus musculus [1] = test: Cardiotoxicity in BALB/c nu/nu mouse xenografted with human DMS53 cells at 4 mg/kg, iv administered for 5 days a week measured after 21 days; format: toxicity, organism-based, DMS-53; design: dose 4 mg/kg, route intravenous; conditions: in vivo, 504 h
# In short: (§1)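 DMS-53 xenograft nude mice given agents iv by tail vein 5 days/week in 30% propylene glycol/saline for 21 days. At sacrifice, heart sections were stained with Gomori Trichrome to detect fibrosis. Spleen, kidney, liver, heart, lungs and brain were also stained with H&E and Perls' and examined by an independent veterinary pathologist.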
# Mus musculus [2] = test: Toxicity in BALB/c nu/nu mouse xenografted with human DMS53 cells assessed as change in hemoglobin level at 8 mg/kg, iv administered for 5 days a week measured after 21 days; format: organism-based, DMS-53; design: dose 8 mg/kg, route intravenous; conditions: in vivo, 504 h
# In short: (§2)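 DMS-53 xenografts in nude mice; dosing started at 100 mm3 tumor volume. Agents given iv via tail vein, 5 days/week for 21 days, vehicle 30% propylene glycol/saline, vehicle-treated controls. Mice sacrificed day 21. Body and organ weights and hematological indices recorded. Spleen, kidney, liver, heart, lungs and brain were stained with H&E, Perls' and Gomori Trichrome and read by an independent veterinary pathologist.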
# Mus musculus [3] = test: Toxicity in BALB/c nu/nu mouse xenografted with human DMS53 cells assessed as change in RBC count at 8 mg/kg, iv administered for 5 days a week measured after 21 days; format: organism-based, DMS-53; design: dose 8 mg/kg, route intravenous; conditions: in vivo, 504 h
# Mus musculus [4] = test: Toxicity in BALB/c nu/nu mouse xenografted with human DMS53 cells assessed as change in RBC count at 4 mg/kg, iv administered for 5 days a week measured after 21 days; format: organism-based, DMS-53; design: dose 4 mg/kg, route intravenous; conditions: in vivo, 504 h
# Mus musculus [5] = test: Toxicity in BALB/c nu/nu mouse xenografted with human DMS53 cells assessed as change in heart histology at 7.5 mg/kg, po administered for 3 times a week measured after 20 days; format: organism-based, DMS-53; design: dose 7.5 mg/kg, route oral; conditions: in vivo, 480 h
# In short: (§3)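 Nude mice bearing DMS-53 xenografts gavaged 3 times/week for 20 days, vehicle 30% propylene glycol/saline, vehicle controls, n = 6-11 mice/condition. Sacrifice on day 20. Organ weights and hematological indices recorded. Spleen, kidney, liver, heart, lungs and brain examined histologically, hearts stained with Gomori Trichrome for fibrosis.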
# Mus musculus [6] = test: Toxicity in BALB/c nu/nu mouse xenografted with human DMS53 cells assessed as change in hematocrit level at 20 mg/kg, po administered for 3 times a week measured after 20 days; format: organism-based, DMS-53; design: dose 20 mg/kg, route oral; conditions: in vivo, 480 h; in short: as §3
# Mus musculus [7] = test: Toxicity in BALB/c nu/nu mouse xenografted with human DMS53 cells assessed as change in spleen weight at 20 mg/kg, po administered for 3 times a week measured after 20 days; format: organism-based, DMS-53; design: dose 20 mg/kg, route oral; conditions: in vivo, 480 h
# In short: (§4)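 DMS-53 xenograft nude mice were gavaged 3 times/week in 30% propylene glycol/saline vehicle for 20 days and then sacrificed. Organ weights and histology of spleen, kidney, liver, heart, lungs and brain were compared with vehicle controls. n = 6-11 mice/condition.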
# Mus musculus [8] = test: Toxicity in BALB/c nu/nu mouse xenografted with human DMS53 cells assessed as change in heart weight at 20 mg/kg, po administered for 3 times a week measured after 20 days; format: organism-based, DMS-53; design: dose 20 mg/kg, route oral; conditions: in vivo, 480 h; in short: as §3
# Mus musculus [9] = test: Toxicity in BALB/c nu/nu mouse xenografted with human DMS53 cells assessed as hepatocellular necrosis at 8 mg/kg, iv administered for 5 days a week measured after 21 days by hematoxylin and eosin staining method; format: organism-based, DMS-53; design: dose 8 mg/kg, route intravenous; conditions: in vivo, 504 h
# In short: (§5)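 Nude mice with DMS-53 xenografts dosed by tail-vein iv injection in 30% propylene glycol/saline, starting at 100 mm3 tumour volume, 5 days/week for 21 days. Spleen, kidney, liver, heart, lungs and brain were stained with H&E, Perls' (Fe loading) and Gomori Trichrome (fibrosis) by standard methods, and an independent veterinary pathologist examined them.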
# Mus musculus [10] = test: Toxicity in BALB/c nu/nu mouse xenografted with human DMS53 cells assessed as hepatocellular necrosis at 4 mg/kg, iv administered for 5 days a week measured after 21 days by hematoxylin and eosin staining method; format: organism-based, DMS-53; design: dose 4 mg/kg, route intravenous; conditions: in vivo, 504 h; in short: as §5
# Mus musculus [11] = test: Toxicity in BALB/c nu/nu mouse xenografted with human DMS53 cells assessed as vacuolation at 4 mg/kg, iv administered for 5 days a week measured after 21 days by hematoxylin and eosin staining method; format: organism-based, DMS-53; design: dose 4 mg/kg, route intravenous; conditions: in vivo, 504 h; in short: as §5
# Mus musculus [12] = test: Toxicity in BALB/c nu/nu mouse xenografted with human DMS53 cells assessed as change in hematopoetic cells in splenic red pulp at 4 mg/kg, iv administered for 5 days a week measured after 21 days by hematoxylin and eosin staining method; format: organism-based, DMS-53; design: dose 4 mg/kg, route intravenous; conditions: in vivo, 504 h; in short: as §2
# Mus musculus [13] = test: Cardiotoxicity in BALB/c nu/nu mouse xenografted with human DMS53 cells at 6 mg/kg, iv administered for 5 days a week measured after 21 days; format: toxicity, organism-based, DMS-53; design: dose 6 mg/kg, route intravenous; conditions: in vivo, 504 h; in short: as §1
# Mus musculus [14] = test: Toxicity in BALB/c nu/nu mouse xenografted with human DMS53 cells assessed as change in hemoglobin level at 6 mg/kg, iv administered for 5 days a week measured after 21 days; format: organism-based, DMS-53; design: dose 6 mg/kg, route intravenous; conditions: in vivo, 504 h; in short: as §2
# Mus musculus [15] = test: Toxicity in BALB/c nu/nu mouse xenografted with human DMS53 cells assessed as change in body weight at 6 mg/kg, iv administered for 5 days a week measured after 21 days; format: organism-based, DMS-53; design: dose 6 mg/kg, route intravenous; conditions: in vivo, 504 h; in short: as §2
# Mus musculus [16] = test: Toxicity in BALB/c nu/nu mouse xenografted with human DMS53 cells assessed as change in body weight at 3 mg/kg, iv administered for 5 days a week measured after 21 days; format: organism-based, DMS-53; design: dose 3 mg/kg, route intravenous; conditions: in vivo, 504 h; in short: as §2
# Mus musculus [17] = test: Toxicity in BALB/c nu/nu mouse xenografted with human DMS53 cells assessed as change in spleen weight at 7.5 mg/kg, po administered for 3 times a week measured after 20 days; format: organism-based, DMS-53; design: dose 7.5 mg/kg, route oral; conditions: in vivo, 480 h; in short: as §4
# Mus musculus [18] = test: Toxicity in BALB/c nu/nu mouse xenografted with human DMS53 cells assessed as change in hemoglobin level at 7.5 mg/kg, po administered for 3 times a week measured after 20 days; format: organism-based, DMS-53; design: dose 7.5 mg/kg, route oral; conditions: in vivo, 480 h; in short: as §3
# Mus musculus [19] = test: Toxicity in BALB/c nu/nu mouse xenografted with human DMS53 cells assessed as change in heart weight at 7.5 mg/kg, po administered for 3 times a week measured after 20 days; format: organism-based, DMS-53; design: dose 7.5 mg/kg, route oral; conditions: in vivo, 480 h; in short: as §3
# Mus musculus [20] = test: Toxicity in BALB/c nu/nu mouse xenografted with human DMS53 cells assessed as change in lung weight at 10 mg/kg, po administered for 3 times a week measured after 20 days; format: organism-based, DMS-53; design: dose 10 mg/kg, route oral; conditions: in vivo, 480 h; in short: as §3
# Mus musculus [21] = test: Toxicity in BALB/c nu/nu mouse xenografted with human DMS53 cells assessed as change in lungs histology at 3 mg/kg, iv administered for 5 days a week measured after 21 days by hematoxylin and eosin staining method; format: organism-based, DMS-53; design: dose 3 mg/kg, route intravenous; conditions: in vivo, 504 h; in short: as §2
# Mus musculus [22] = test: Toxicity in BALB/c nu/nu mouse xenografted with human DMS53 cells assessed as hepatocellular fibrosis at 6 mg/kg, iv administered for 5 days a week measured after 21 days by hematoxylin and eosin staining method; format: organism-based, DMS-53; design: dose 6 mg/kg, route intravenous; conditions: in vivo, 504 h; in short: as §5
# Mus musculus [23] = test: Toxicity in BALB/c nu/nu mouse xenografted with human DMS53 cells assessed as hepatocellular necrosis at 6 mg/kg, iv administered for 5 days a week measured after 21 days by hematoxylin and eosin staining method; format: organism-based, DMS-53; design: dose 6 mg/kg, route intravenous; conditions: in vivo, 504 h; in short: as §5
# Mus musculus [24] = test: Toxicity in BALB/c nu/nu mouse xenografted with human DMS53 cells assessed as hepatocellular necrosis at 0.75 mg/kg, iv administered for 5 days a week measured after 21 days by hematoxylin and eosin staining method; format: organism-based, DMS-53; design: dose 0.75 mg/kg, route intravenous; conditions: in vivo, 504 h; in short: as §5
# Mus musculus [25] = test: Toxicity in BALB/c nu/nu mouse xenografted with human DMS53 cells assessed as cardiac fibrosis at 6 mg/kg, iv administered for 5 days a week measured after 21 days by […]; format: organism-based, Heart, DMS-53; design: dose 6 mg/kg, route intravenous; conditions: in vivo, 504 h; in short: as §1
structure (smiles),measurement,setting,value
CN(C(=S)NN=C(c1ccccn1)c1ccccn1)C1CCCCC1.Cl,Activity,Mus musculus [1],Non-toxic
same,Activity,Mus musculus [2],Toxic
same,Activity,Mus musculus [3],Toxic
same,Activity,Mus musculus [4],Non-toxic
same,Activity,Mus musculus [5],Non-toxic
same,Activity,Mus musculus [6],Non-toxic
same,Activity,Mus musculus [7],Non-toxic
same,Activity,Mus musculus [8],Non-toxic
same,Activity,Mus musculus [9],Non-toxic
same,Activity,Mus musculus [10],Non-toxic
same,Activity,Mus musculus [11],Non-toxic
same,Activity,Mus musculus [12],Non-toxic
CCN(C)C(=S)NN=C(c1ccccn1)c1ccccn1.Cl,Activity,Mus musculus [13],Non-toxic
same,Activity,Mus musculus [14],Non-toxic
same,Activity,Mus musculus [15],Non-toxic
same,Activity,Mus musculus [16],Non-toxic
same,Activity,Mus musculus [17],Toxic
same,Activity,Mus musculus [5],Non-toxic
same,Activity,Mus musculus [18],Toxic
same,Activity,Mus musculus [19],Non-toxic
same,Activity,Mus musculus [20],Toxic
same,Activity,Mus musculus [21],Non-toxic
same,Activity,Mus musculus [22],Non-toxic
same,Activity,Mus musculus [23],Non-toxic
same,Activity,Mus musculus [24],Non-toxic
same,Activity,Mus musculus [25],Non-toxic
